# Measurements collected from several papers.
# Target: Serine/threonine-protein kinase WNK1 (WNK1, Homo sapiens, UniProt Q9H4A3)
Structure (SMILES),effect on,method,tested at,remaining binding [%]
c1cncc(-c2cccc(Nc3nccc(NC4CCCCC4)n3)c2)c1,binding,competition with immobilised ligand,10 µM,87
NS(=O)(=O)c1cc(NC(=O)Cc2ccccc2)ccc1Oc1cccc(Cl)c1,cell-free assay,competition with immobilised ligand,1 µM,89
O=C(c1ccc(Nc2nccc(-c3cc4ccccc4s3)n2)cc1)N1CCC(N2CCCC2)CC1,binding,competition with immobilised ligand,1 µM,88
COc1cnc(Nc2cccc(S(N)(=O)=O)c2)nc1N1CCN(c2ccccc2)C(=O)C1,binding,competition with immobilised ligand,1 µM,0
CN(CCCC(F)(F)F)c1nccc(-c2cnn3ncccc23)n1,binding,,1 µM,100
CS(=O)(=O)N1CCCC(NC(=O)[C@H](CCC2CCCCC2)NC(=O)c2ccc(CNC(=O)c3cnc4ccccn34)cc2)C1 (stereo partly drawn),cell-free assay,competition with immobilised ligand,0.1 µM,99
CN(C)c1nccc(-c2cnc3ncccn23)n1,binding,,1 µM,100
O=C(NCC1CCOCC1)c1n[nH]cc1NC(=O)c1c(F)cccc1F,binding,competition with immobilised ligand,1 µM,100
Cc1cc(-n2nc(Cc3cc(F)cc(C(F)(F)F)c3)nc2C)ccc1C(N)=O,cell-free assay,competition with immobilised ligand,1 µM,100
COc1ncc2cc3ccccc3nc2c1C#N,cell-free assay,competition with immobilised ligand,5 µM,95
Cc1cnc(Nc2ccc(C(=O)N3CCC(N4CCCC4)CC3)cc2)nc1-c1cc2ccccc2s1,binding,competition with immobilised ligand,1 µM,90
O=C1NC(c2ccccn2)Sc2ccccc21 (stereo not drawn),cell-free assay,competition with immobilised ligand,1 µM,91
CN(C)c1nccc(-c2cnn3ncccc23)n1,binding,,1 µM,100
O=C(NCCCN1CCOCC1)c1ccc(Nc2nccc(-c3cc4ccccc4s3)n2)cc1,binding,competition with immobilised ligand,1 µM,98
COc1ccnn2ncc(-c3ccnc(N(C)C)n3)c12,binding,,1 µM,100
Cc1nc(N2CC[C@@H](O)C2)ncc1-c1cc(C(F)(F)F)cc2[nH]ncc12,binding,competition with immobilised ligand,1 µM,71
C[C@H]1CCN(c2nccc(-c3cnn4ncccc34)n2)C1,binding,,1 µM,91
CNC(=O)[C@@H]1CC[C@@H](n2c(-c3ccc4cnccc4c3)nc3ccc(C(=O)NCc4cccc(C(N)=O)c4)cc32)C1,binding,competition with immobilised ligand,1 µM,100
